≈ marks a conversion by molar mass, not a printed value. Where a SMILES comes first, the peptide text is derived from it.
Assays:
Endothelin-1 receptor [1] = biological target: T1, Endothelin-1 receptor (Sus scrofa, UniProt Q29010); experiment: The compound was tested for binding inhibitory activity against Endothelin A receptor from porcine aortic smooth muscle membranes.
T1 sequence (Q29010 whole entry): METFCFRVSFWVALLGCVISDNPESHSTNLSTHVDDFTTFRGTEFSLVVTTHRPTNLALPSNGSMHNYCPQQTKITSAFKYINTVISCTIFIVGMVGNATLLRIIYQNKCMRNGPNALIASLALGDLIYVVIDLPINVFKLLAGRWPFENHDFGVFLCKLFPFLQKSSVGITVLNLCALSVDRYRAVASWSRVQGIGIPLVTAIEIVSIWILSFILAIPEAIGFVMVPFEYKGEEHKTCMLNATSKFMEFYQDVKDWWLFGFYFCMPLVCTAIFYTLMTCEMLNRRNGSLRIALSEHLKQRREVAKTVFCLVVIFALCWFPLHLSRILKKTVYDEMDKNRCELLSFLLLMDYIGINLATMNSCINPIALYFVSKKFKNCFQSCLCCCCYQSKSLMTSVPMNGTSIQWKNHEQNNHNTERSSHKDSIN

[2] = biological target: T2, Endothelin receptor type B (Sus scrofa, UniProt P35463); experiment: Inhibitory effect against porcine Endothelin B receptor
T2 sequence (P35463 whole entry): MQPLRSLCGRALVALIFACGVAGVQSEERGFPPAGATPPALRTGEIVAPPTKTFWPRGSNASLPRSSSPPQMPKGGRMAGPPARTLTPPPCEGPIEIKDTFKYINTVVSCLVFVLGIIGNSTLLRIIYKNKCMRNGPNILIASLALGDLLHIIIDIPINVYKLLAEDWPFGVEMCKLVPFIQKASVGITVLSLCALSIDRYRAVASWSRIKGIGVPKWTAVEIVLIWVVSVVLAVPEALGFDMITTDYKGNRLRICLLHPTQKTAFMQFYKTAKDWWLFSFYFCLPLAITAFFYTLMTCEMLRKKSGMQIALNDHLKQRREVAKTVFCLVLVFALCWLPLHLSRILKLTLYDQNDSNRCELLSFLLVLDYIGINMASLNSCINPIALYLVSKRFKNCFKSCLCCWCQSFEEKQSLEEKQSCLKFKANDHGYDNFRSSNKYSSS

Endothelin-1 receptor [3] = biological target: T3, Endothelin-1 receptor (Homo sapiens, UniProt P25101); experiment: Inhibitory effect against Human Endothelin A receptor
T3 sequence (P25101 whole entry): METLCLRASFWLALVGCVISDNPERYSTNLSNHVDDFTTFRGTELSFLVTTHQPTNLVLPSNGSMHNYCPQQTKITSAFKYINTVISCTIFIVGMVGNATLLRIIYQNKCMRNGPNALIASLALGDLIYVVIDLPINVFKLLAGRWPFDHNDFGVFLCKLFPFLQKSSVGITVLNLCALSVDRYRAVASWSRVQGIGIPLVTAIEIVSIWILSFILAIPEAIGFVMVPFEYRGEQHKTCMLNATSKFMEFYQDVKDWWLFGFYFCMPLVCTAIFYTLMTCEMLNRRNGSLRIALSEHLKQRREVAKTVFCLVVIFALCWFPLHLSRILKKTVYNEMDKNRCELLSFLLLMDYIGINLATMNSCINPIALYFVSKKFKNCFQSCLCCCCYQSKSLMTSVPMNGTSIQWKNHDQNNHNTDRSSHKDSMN
In short: (§1)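 Competition binding of 12 pM [125I]ET-1 to membranes from human neuroblastoma SK-N-MC cells (ETA) or Girardi heart cells (ETB), with increasing test compound, in 50 mM Tris/HCl pH 7.4 with protease inhibitors, 1 mM EDTA and 0.3% BSA. Incubated 4 h at 25 °C, filtered, washed, gamma-counted. Nonspecific binding defined with 0.2 μM ET-1. Values are the average of two independent experiments.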

[4] = Solubility in saline; format: physicochemical; details: for solubility: saline, read-out: S
In short: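 Measured on the sodium salts, dissolved in saline.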

Endothelin-1 receptor [5] = biological target: T1, Endothelin-1 receptor; experiment: Inhibitory effect against porcine Endothelin A receptor
In short: (§2)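 [125I]ET-1 displacement from porcine aortic smooth muscle membranes, which are rich in ETA receptors. The IC50 is taken at the high-affinity sites and averaged over more than three independent experiments. The protocol follows an earlier report.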

[6] = biological target: T4, Endothelin receptor type B (Homo sapiens, UniProt P24530); experiment: Inhibitory effect against Human Endothelin B receptor
T4 sequence (P24530 whole entry): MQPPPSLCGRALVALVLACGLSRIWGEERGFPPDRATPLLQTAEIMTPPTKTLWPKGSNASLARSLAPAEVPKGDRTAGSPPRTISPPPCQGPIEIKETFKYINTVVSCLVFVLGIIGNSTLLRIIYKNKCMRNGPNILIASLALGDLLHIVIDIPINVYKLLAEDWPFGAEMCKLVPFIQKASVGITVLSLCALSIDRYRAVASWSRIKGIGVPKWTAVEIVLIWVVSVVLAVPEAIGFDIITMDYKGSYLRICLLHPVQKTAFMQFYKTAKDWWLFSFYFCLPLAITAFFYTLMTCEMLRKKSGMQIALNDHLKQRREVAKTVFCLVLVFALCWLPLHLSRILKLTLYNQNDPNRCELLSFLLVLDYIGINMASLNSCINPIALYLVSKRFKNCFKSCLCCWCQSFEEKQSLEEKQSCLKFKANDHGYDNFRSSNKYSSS

Endothelin-1 receptor [7] = biological target: T1, Endothelin-1 receptor; experiment: Inhibitory effect against porcine ET-A receptor; in short: as §2
Sus scrofa = organism: Sus scrofa; experiment: Anti vasoconstriction activity was evaluated in isolated porcine coronary arteries; format: functional; details: read-out: pA2 (converted)
Endothelin-1 receptor [8] = biological target: T3, Endothelin-1 receptor; experiment: Inhibitory effect against Human ET-A receptor; in short: as §1

SMILES | IC50 max (Endothelin-1 receptor [1]) [nM] | IC50 [2] [nM] | IC50 (Endothelin-1 receptor [3]) [nM] | solubility [4] [µg/mL] | IC50 (Endothelin-1 receptor [5]) [nM] | IC50 [6] [nM] | IC50 (Endothelin-1 receptor [7]) [nM] | Kb (Sus scrofa) [nM] | IC50 (Endothelin-1 receptor [8]) [nM] | S ([4]; buffer) [mg/mL]
CC[C@H](C)[C@H]1NC(=O)[C@H](C)NC(=O)[C@@H](CCC(=O)O)NC(=O)[C@@H](Cc2c[nH]c3ccccc23)NC(=O)[C@H](CC(C)C)NC1=O (HELM PEPTIDE1{A.[CC[C@H](C)[C@@H](N[*:1])C(=O)[*:2]].L.[dW].[dE]}$PEPTIDE1,PEPTIDE1,1:R1-5:R2$$$V2.0) | 1400 | > 100000 | 590 | 210 (≈ 0.343 mM) | 1400 | > 100000 | – | – | – | –
CC(C)C[C@@H]1NC(=O)[C@@H](C2CCCC2)NC(=O)[C@@H]2CCCN2C(=O)[C@@H](CC(=O)O)NC(=O)[C@@H](Cc2c[nH]c3ccccc23)NC1=O (single isomer, unassigned) | 4 | 4800 | – | > 100000 | – | 21000 | 4 | 31.6 | 3.4 | –
CC(C)C[C@@H]1NC(=O)[C@@H](C(C)C)NC(=O)[C@@H]2CCCN2C(=O)[C@@H](CC(=O)O)NC(=O)[C@@H](Cc2c[nH]c3ccccc23)NC1=O (single isomer, unassigned) | 22 | – | 8.3 | – | – | – | – | 39.8 | – | > 1000
CC(C)C[C@@H]1NC(=O)[C@@H](C(C)C)NC(=O)[C@@H]2CCCN2C(=O)[C@@H](CS(=O)(=O)O)NC(=O)[C@@H](Cc2c[nH]c3ccccc23)NC1=O (single isomer, unassigned) | 21 | 30000 | 30 | > 10000 | 21 | > 100000 | – | 39.8 | – | –
CC(C)C[C@@H]1NC(=O)[C@@H](c2cccs2)NC(=O)[C@@H]2CCCN2C(=O)[C@@H](CC(=O)O)NC(=O)[C@@H](Cc2c[nH]c3ccccc23)NC1=O (single isomer, unassigned) | 3 | 19000 | – | 4000 (≈ 6.15 mM) | – | 55000 | 3 | 7.94 | 1.2 | –

Source: ChEMBL document CHEMBL1128172, “Structure-activity relationships of cyclic pentapeptide endothelin A receptor antagonists” (J Med Chem, 1995)
